# High-throughput results (PubChem BioAssay)
# Most compounds without a hit are left out; they make up all but 3.7% or so of the library.
# OX1R antag-1: blocks the human orexin 1 receptor; O43613; OX1R-expressing cells, FRET antagonist read-out; inhibition, % at 6.6 µM; 1.8% of 330,000 active; AID 485270; in the data active means inhibition mostly above about 38%, no sharp cut-off; inactive means mostly below about 40%;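 further: 0% = agonist challenge alone and 100% = reference antagonist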
# Target sequence (O43613 whole entry, looked up): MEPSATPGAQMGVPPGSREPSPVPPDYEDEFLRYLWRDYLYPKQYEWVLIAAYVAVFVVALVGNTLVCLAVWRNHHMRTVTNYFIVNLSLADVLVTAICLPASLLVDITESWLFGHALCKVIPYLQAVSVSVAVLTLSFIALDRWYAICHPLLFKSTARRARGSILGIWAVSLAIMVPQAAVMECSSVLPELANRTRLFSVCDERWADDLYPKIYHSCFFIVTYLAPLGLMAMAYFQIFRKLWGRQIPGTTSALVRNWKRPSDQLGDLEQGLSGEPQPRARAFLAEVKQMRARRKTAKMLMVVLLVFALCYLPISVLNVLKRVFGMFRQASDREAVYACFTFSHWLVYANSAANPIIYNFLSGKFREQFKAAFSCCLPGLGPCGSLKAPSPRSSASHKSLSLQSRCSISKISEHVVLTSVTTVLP
# EP2 modulator: EP2 receptor (human) modulation | 0.83% of 260,000 active | EP2-expressing cells, cAMP HTRF FRET, PGE2 co-stimulation | P43116 | AID 940 | induction, % at 25 µM;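 active means compounds whose cAMP rise, as percent of the full-agonist control response, exceeds 60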;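 further: rat C6 glioma line stably carrying human EP2 under a CMV promoter; the protocol text gives 20 µM as final concentration; 100% = response of wells given 1 µM PGE2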
# PGE2 EP2 inh: EP2 receptor (human) inhibition; P43116; C6 glioma cells expressing human EP2, cAMP TR-FRET; cells stimulated with saturating PGE2; inhibition, % at 25 µM; 0.52% of 260,000 active; AID 1422;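 active means percent inhibition above 40 after rounding to a whole number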;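 further: rat C6 glioma host cells with rolipram phosphodiesterase inhibitor present; the protocol text gives 20 µM as final concentration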
# OX1R antag-2: antagonists of human orexin 1 receptor; 0.43% of 330,000 active; inhibition, % at 5 µM; AID 434989; O43613; CHO/OX1R cells, Fluo-8 calcium fluorescence, orexin A;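 active means inhibition above its plate's threshold, mean inhibition of all tested compounds on the plate plus 3 SD, cut at about 37% in these data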;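 further: 0% = orexin A challenge wells and 100% = SB-334867-A antagonist wells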
# GPR7 antagonist: blocks human GPR7 receptor signaling. GPR7-expressing cells, fluorescence antagonist assay. inhibition, % at 4.4 µM. 1.1% of 290,000 active. AID 1861; in the data active means inhibition above about 16%, passing the limit was not always enough;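 further: cells stimulated with the agonist NPW; 0% = agonist with vehicle and 100% = vehicle without agonist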
# Target sequence (P48145 whole entry, looked up): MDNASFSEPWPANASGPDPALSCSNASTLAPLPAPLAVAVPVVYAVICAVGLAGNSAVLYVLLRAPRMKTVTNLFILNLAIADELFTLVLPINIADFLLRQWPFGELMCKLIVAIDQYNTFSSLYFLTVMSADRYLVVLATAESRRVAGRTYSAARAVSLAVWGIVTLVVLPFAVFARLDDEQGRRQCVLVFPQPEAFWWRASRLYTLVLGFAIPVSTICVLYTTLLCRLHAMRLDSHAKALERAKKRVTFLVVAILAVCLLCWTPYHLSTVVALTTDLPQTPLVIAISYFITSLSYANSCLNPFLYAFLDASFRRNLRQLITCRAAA
# CHO parental Ca: signal in parental CHO cells, OX1R antagonist counter-screen | parental CHO-K1, ATP-induced calcium, Fluo-8 fluorescence | inhibition, % at 5.6 µM | 0.63% of 330,000 active | AID 463079;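 active means inhibition above that plate's mean sample inhibition plus 3 SD, cut at about 26% in these data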;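 further: 0% = ATP-challenged DMSO wells and 100% = DMSO wells without ATP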
#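 Material – parental CHO cells · Reagent – ATP stimulus · Compound – single nominal dose of 5.6 µM per compound · Detection – Fluo-8 fluorescence · Read-out basis – percent inhibition of calcium signal · Controls – ATP-challenged DMSO wells low, unchallenged DMSO wells high · Repeats – no replicates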
# OX1R HTRF conf: confirmation of human orexin 1 receptor antagonists, HTRF format | 49% of 1,800 active | inhibition, % at 6.6 µM | shares compounds with OX1R antag-1 | OX1R-expressing cells, HTRF antagonist assay; in the data active means inhibition above about 55%;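 further: CHO cells expressing OX1R stimulated with orexin A at about EC80; 0% = agonist challenge alone and 100% = reference antagonist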
# CHO-K1 HTRF cnt: signal in parental CHO-K1 cells, OX1R antagonist counter-screen; shares compounds with OX1R antag-1; HTRF counterscreen; inhibition, % at 6.6 µM; 48% of 1,800 active; in the data active means inhibition above about 17%;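 further: 0% = agonist challenge with vehicle and 100% = vehicle alone without agonist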
# The depositor's hits bear a star; x = no result given.
SMILES,OX1R antag-1,EP2 modulator,PGE2 EP2 inh,OX1R antag-2,GPR7 antagonist,CHO parental Ca,OX1R HTRF conf,CHO-K1 HTRF cnt
CCn1c2ccccc2c2cc(NC(=O)CNCc3ccccc3OC)ccc21,20.2,x,x,-20.1,15.5,-5.1,x,x
CC1CN(S(=O)(=O)c2cc(C(=O)N(CCc3ccccc3)Cc3ccccc3)ccc2Cl)CC(C)O1 (stereo unspecified),24.3,x,x,-27.3,x,-16.0,x,x
COc1cccc2[nH]c3c(Cl)ncnc3c12,16.1,-4.9,7.7,-5.6,-3.7,-2.1,x,x
CCOCC(=O)Nc1nc2c(s1)C(=O)CC(C)(C)C2,10.8,12.0,10.2,-7.4,-10.7,-5.1,x,x
CC(C)(C)c1cc[n+](-c2nc([O-])sc2C=O)cc1,79.4*,4.2,7.5,18.8,-1.3,-7.7,72.5*,74.4*
COc1cc(C(=O)NC2CCN(CC(=O)Nc3ccccc3F)CC2)cc(OC)c1OC,x,-16.4,9.7,x,x,x,x,x
c1ccc2c(N3CCCCCC3)nc(-c3ccncc3)nc2c1,88.1*,-10.1,4.0,-19.7,-0.1,-50.2,40.7,7.6
O=C(CN1CCN(CCN2C(=O)c3cccc4cccc(c34)C2=O)CC1)c1ccc(Cl)cc1,x,-6.1,7.3,x,-10.8,x,x,x
Cc1ccc(S(=O)(=O)N2[C@@H](c3ccccc3)C(C(=O)O)=CC[C@H]2c2ccc(Cl)cc2)cc1,77.9*,x,x,14.2,x,-11.6,53.4,0.9
O=C(CSc1nnc2nnc3ccccc3n12)N1CCOCC1,94.0*,x,x,2.3,-1.0,-0.6,72.2*,102.8*
CCN(CC)CCn1c2ccccc2c2n[nH]c(=S)nc21,20.3,x,x,-20.2,-3.5,-13.9,x,x
O=C(Nc1nnc(S(=O)(=O)N2CCCCCC2)s1)c1ccc(Br)cc1,9.3,x,x,-23.7,-7.3,-3.6,x,x
CC(/C=C/c1ccccc1)=N\NC(=O)CCc1ccccc1,16.7,-38.2,12.7,-17.1,-10.3,5.5,x,x
Cc1ccccc1OCC(=O)N1N=C(C(C)C)CC1(O)C(F)(F)F (stereo unspecified),x,-0.7,12.2,x,x,x,x,x
CCCN(CC(=O)Nc1ccccc1OC)C(=O)Cn1[nH]c(=O)c2ccccc2c1=O,7.3,x,x,-22.4,x,-22.2,x,x
O=C(Nn1cnnc1)c1ccc(OC(F)(F)C(F)C(F)(F)F)cc1 (stereo unspecified),1.9,x,x,-6.2,-0.2,-9.6,x,x
Cc1ccc2cc3cc(C(=O)NCCCN4CCCCCC4)oc3nc2c1,82.2*,20.6,x,-24.1,-4.4,-27.4,42.3,36.2*
COc1ccc(NC(=O)c2nc3nccc(C)n3n2)cc1S(=O)(=O)N1CCOCC1,5.5,x,x,-7.8,x,-15.5,x,x
CCn1c2ccccc2c2cc(NC(=O)c3ccco3)ccc21,77.2*,-9.3,22.1,17.7,0.2,-24.1,52.4,15.8
CC(=O)N(/N=C1\Sc2ccccc2C1=O)c1ccccc1C,104.6*,x,11.9,-13.4,21.7,-38.5,37.5,12.2
Cc1ccc2ncnc(Nc3ccc(C)c(C)c3)c2c1,78.2*,-10.0,12.9,-28.6,-4.8,-12.6,42.1,11.5
COc1ccc([C@@H]2CC=C(C(=O)O)[C@H](c3ccc(Br)cc3)N2S(=O)(=O)c2ccc(C)cc2)cc1OC,36.0,x,x,-13.0,x,-11.6,x,x
CCN1C(=O)c2cccc3c(S(=O)(=O)NCc4cccnc4)ccc1c23,77.2*,29.7,10.6,-7.4,-6.5,-1.6,29.5,14.5
COc1cc(C)ccc1OCC(=O)OCC(=O)c1[nH]c(C)c(C(C)=O)c1C,5.1,x,x,11.2,x,-3.8,x,x
CN1CCN(CC(=O)Nc2ccccc2Sc2ccccc2)CC1,18.8,28.2,7.0,-3.0,-3.0,-14.5,x,x
SMILES,OX1R antag-1,EP2 modulator,PGE2 EP2 inh,OX1R antag-2,GPR7 antagonist,CHO parental Ca,OX1R HTRF conf,CHO-K1 HTRF cnt
COc1ccc2nc(NC(=O)C3CCCO3)sc2c1 (stereo unspecified),5.7,-8.9,4.2,-22.6,-18.6,-12.3,x,x
NC1=NC(=O)/C(=C\c2ccc(O)c([N+](=O)[O-])c2)S1,90.5*,9.4,5.5,7.3,2.5,-6.8,69.3*,57.9*
CCOC(=O)N1CCN(C2=C(NS(=O)(=O)c3ccc(C)cc3)C(=O)c3ccccc3C2=O)CC1,82.7*,x,x,-28.0,-10.7,-23.3,57.7*,90.8*
O=C(NCC1CCN(C(=O)c2ccc([N+](=O)[O-])cc2)CC1)c1ccc([N+](=O)[O-])cc1,86.1*,x,x,-24.1,9.7,-4.5,42.2,35.9*
CCN(C(=O)CC(C)C)c1nnc(Cn2nnc3ccccc32)s1,31.7,-47.6,6.5,-11.4,18.9,-21.4,x,x
O=C(CSc1nc2ccccc2c(=O)n1-c1ccccc1)N1CCC1,9.9,19.4,2.7,-9.2,-2.7,-5.0,x,x
COc1ccccc1N1CCN(CCCCOc2ccc(C)cc2C)CC1,11.6,x,x,-33.4,-10.7,-25.4,x,x
COc1ccc(OC)c(/C=N/NC(=O)c2cc[n+](Cc3ccccc3)cc2)c1,108.3*,1.2,2.9,-11.9,-8.4,-1.8,64.2*,46.5*
COc1ccc(N(CC(=O)N2CCCCCC2)S(=O)(=O)c2c(C)[nH]c(=O)[nH]c2=O)cc1,2.8,14.9,10.3,-8.9,3.5,-10.8,x,x
CC/C(=N/O)C(=O)c1ccc(Br)cc1,19.9,-16.0,7.3,-2.8,-7.9,-0.6,x,x
CC(C)NC(=O)c1ccc2c(c1)S(=O)(=O)c1ccccc1C2=O,152.6*,12.3,9.3,-4.1,4.9,-9.8,47.2,63.2*
Cn1cc([N+](=O)[O-])c(C(=O)NNC(=O)c2ccc([N+](=O)[O-])cc2)n1,98.2*,6.0,5.5,-1.2,-6.7,-14.4,43.1,53.5*
CC(C)(C)n1[nH]c2c3c(ccc2c1=O)C(=O)c1ccccc1C3=O,128.6*,-29.2,12.0,-31.3,-1.9,-10.4,45.9,43.4*
Cc1cc(NC(=O)/C=C/c2ccccc2Cl)no1,7.5,-7.2,4.5,0.3,-3.7,7.9,x,x
COCCN(C(=S)Nc1c(C)cccc1C)C(C)c1cccs1 (stereo unspecified),146.8*,37.3,6.3,-13.3,1.3,-4.8,33.0,4.5
COc1ccc(S(=O)(=O)Nc2c(O)ccc3ccccc23)cc1OC,77.5*,x,x,4.0,x,-5.5,71.9*,7.2
CC(C)Cn1c(N)c(C(=O)COC(=O)c2ccc([N+](=O)[O-])o2)c(=O)n(C)c1=O,80.7*,-87.0,15.8,-18.2,-0.6,-10.7,30.1,24.5*
O=[N+]([O-])c1c(NCCCO)cc(N2CCN(Cc3ccc4c(c3)OCO4)CC2)c2nonc12,33.2,-2.7,9.1,-24.5,-0.8,-13.4,x,x
CCOc1ccc(CC(=O)Nc2sc(Cc3ccccc3)cc2C(N)=O)cc1OCC,78.8*,14.7,9.1,14.2,-9.7,-17.3,87.6*,1.9
Cc1ccc(C)c(NC(=O)c2cc([N+](=O)[O-])cc([N+](=O)[O-])c2)c1,80.1*,x,x,-17.5,-15.0,-8.2,38.2,40.8*
NC(=O)C1CCN(c2oc(-c3ccccc3F)nc2S(=O)(=O)c2ccc(Cl)cc2)CC1,7.5,-0.3,15.2,-24.8,-13.1,-20.8,x,x
